Results: ChEMBL document CHEMBL1143896, “Discovery of piperazinylimidazo[1,2-a]pyridines as novel S4 binding elements for orally active factor Xa inhibitors” (Bioorg Med Chem, 2008)
Active and inactive are the calls of the source. No cut-off for these calls is given here.

Legend:
Coagulation factor X = Coagulation factor X (Homo sapiens, UniProt P00742); test: Inhibition of human factor 10a
Plasma [1] = test: Anticoagulant potency in human plasma assessed as concentration required to double prothrombin time; format: functional
In short: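 Compound in DMSO is added to normal human plasma (3% v/v) and preincubated 4 min at 37 °C. Clotting is started with thromboplastin and timed on an automatic coagulometer. Prolongation is measured against a DMSO control. The concentration that doubles clotting time comes from a least-squares regression, as a mean of duplicate measurements.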

CYP3A4 = CYP3A4 (Homo sapiens, UniProt P08684); test: Inhibition of human CYP3A4 at 10 uM; format: ADME
Sequence of CYP3A4 (P08684 whole entry): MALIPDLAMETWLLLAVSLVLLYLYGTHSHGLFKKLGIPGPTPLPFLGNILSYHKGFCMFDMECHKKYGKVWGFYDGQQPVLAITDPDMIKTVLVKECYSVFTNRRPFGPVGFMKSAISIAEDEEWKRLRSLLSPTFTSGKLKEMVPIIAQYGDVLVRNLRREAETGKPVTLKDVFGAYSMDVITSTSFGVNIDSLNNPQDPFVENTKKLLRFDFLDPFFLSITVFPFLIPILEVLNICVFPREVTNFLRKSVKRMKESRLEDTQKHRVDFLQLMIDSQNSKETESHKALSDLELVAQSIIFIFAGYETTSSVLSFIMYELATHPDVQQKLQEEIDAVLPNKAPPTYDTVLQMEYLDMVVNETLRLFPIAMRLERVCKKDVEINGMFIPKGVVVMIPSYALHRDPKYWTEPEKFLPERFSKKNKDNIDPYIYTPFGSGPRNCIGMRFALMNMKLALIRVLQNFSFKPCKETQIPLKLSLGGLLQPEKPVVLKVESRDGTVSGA
In short: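 CYP3A4 from human B-lymphoblastoid cells expressing the enzyme (10 nM) is incubated with 100 µM testosterone and 10 µM compound for 30 min at 37 °C. 6β-Hydroxytestosterone is measured by HPLC-UV and reported as % inhibition.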

Mus musculus [2] = test: Ex vivo anticoagulant potency in ICR mouse blood assessed as prothrombin time at 30 mg/kg, po after 1 hr relative to control; format: functional
In short: (§1)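 Male ICR mice (30–35 g) are fasted >12 h and dosed orally as a suspension in 0.5% methylcellulose; controls get vehicle. At 1 h, blood is drawn from the abdominal aorta under pentobarbital (50 mg/kg ip) into 3.8% citrate (9:1). Plasma is spun at 1000g for 10 min, preincubated 4 min at 37 °C, clotted with thromboplastin and timed. The read-out is the clotting-time ratio versus vehicle controls.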

Plasma [3] = test: Anticoagulant potency in ICR mouse plasma assessed as concentration required to double prothrombin time; format: functional
[4] = Volume of distribution at steady state in cynomolgus monkey at 0.3 mg/kg, iv; format: ADME, organism-based, Macaca fascicularis; parameters: dose 0.3 mg/kg, route intravenous; conditions: in vivo, read-out: Vdss
In short: (§2)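 Fasted male cynomolgus monkeys (n = 3) are dosed iv in DMA/PEG400 or orally as a 0.5% methylcellulose suspension. Femoral vein blood is taken up to 24 h (from 5 min iv, from 15 min po). Plasma is deproteinized with acetonitrile, diluted with 0.01 mol/L ammonium formate at pH 3.0, and measured by LC/MS/MS. Values are means ± SD of three.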

[5] = Oral bioavailability in cynomolgus monkey at 3 mg/kg; format: ADME, organism-based, Macaca fascicularis; conditions: in vivo; in short: as §2
Trypsin = Trypsin (Homo sapiens, UniProt P07477+P07478+P35030); test: Inhibition of human trypsin after 30 mins; format: protein assay
In short: (§3)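 Human proteases are incubated with compound for 30 min at 37 °C. Enzyme and substrate pairs are: thrombin 0.080 U/mL with S-2366; trypsin 0.040 µg/mL with S-2222; plasmin 0.040 U/mL with S-2366; kallikrein 0.020 U/mL with S-2302; t-PA 4000 U/mL with S-2288. p-Nitroanilide release is followed continuously for 5 min at 405 nm. Ki comes from Lineweaver–Burk plots at varied substrate levels, as means of three determinations.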

[6] = Drug concentration in cynomolgus monkey at 0.3 mg/kg, iv after 5 mins; format: ADME, organism-based, Macaca fascicularis; parameters: dose 0.3 mg/kg, route intravenous; conditions: in vivo, read-out: Drug uptake; in short: as §2
[7] = AUC in cynomolgus monkey at 3 mg/kg, po; format: ADME, organism-based, Macaca fascicularis; parameters: dose 3 mg/kg, route oral; conditions: plasma; in short: as §2
Plasma kallikrein = Plasma kallikrein (Homo sapiens, UniProt P03952); test: Inhibition of human kallikrein after 30 mins; in short: as §3
Sequence of Plasma kallikrein (P03952 20-390 limits assumed): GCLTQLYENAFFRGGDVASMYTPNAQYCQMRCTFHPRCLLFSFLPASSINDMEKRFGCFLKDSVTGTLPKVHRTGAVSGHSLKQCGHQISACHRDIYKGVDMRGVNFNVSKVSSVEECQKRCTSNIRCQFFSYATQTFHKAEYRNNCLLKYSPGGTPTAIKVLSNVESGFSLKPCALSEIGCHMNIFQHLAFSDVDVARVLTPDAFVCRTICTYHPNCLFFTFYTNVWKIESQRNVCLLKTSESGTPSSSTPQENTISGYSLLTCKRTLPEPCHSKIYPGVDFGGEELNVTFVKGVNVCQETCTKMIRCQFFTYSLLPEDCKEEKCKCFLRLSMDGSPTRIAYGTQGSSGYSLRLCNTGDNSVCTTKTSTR
Sequence of Plasma kallikrein (P03952 391-638 limits assumed): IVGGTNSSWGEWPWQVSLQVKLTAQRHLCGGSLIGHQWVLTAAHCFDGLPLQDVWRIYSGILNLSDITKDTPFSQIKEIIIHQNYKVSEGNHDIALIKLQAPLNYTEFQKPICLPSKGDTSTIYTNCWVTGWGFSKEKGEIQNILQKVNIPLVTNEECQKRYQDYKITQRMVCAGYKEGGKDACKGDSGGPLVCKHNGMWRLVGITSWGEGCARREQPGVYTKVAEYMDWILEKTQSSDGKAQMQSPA

[8] = Cmax in cynomolgus monkey at 3 mg/kg, po; format: ADME, organism-based, Macaca fascicularis; parameters: dose 3 mg/kg, route oral; conditions: in vivo; in short: as §2
[9] = Total clearance in cynomolgus monkey at 0.3 mg/kg, iv; format: ADME, organism-based, Macaca fascicularis; parameters: dose 0.3 mg/kg, route intravenous; conditions: in vivo; in short: as §2
[10] = Mean residence time in cynomolgus monkey at 0.3 mg/kg, iv; format: ADME, organism-based, Macaca fascicularis; parameters: dose 0.3 mg/kg, route intravenous; conditions: in vivo; in short: as §2
[11] = Tmax in cynomolgus monkey at 3 mg/kg, po; format: ADME, organism-based, Macaca fascicularis; parameters: dose 3 mg/kg, route oral; conditions: in vivo; in short: as §2
[12] = biological target: Tissue-type plasminogen activator (Homo sapiens, UniProt P00750); test: Inhibition of human tPA after 30 mins; in short: as §3
Sequence of Tissue-type plasminogen activator (P00750 whole entry): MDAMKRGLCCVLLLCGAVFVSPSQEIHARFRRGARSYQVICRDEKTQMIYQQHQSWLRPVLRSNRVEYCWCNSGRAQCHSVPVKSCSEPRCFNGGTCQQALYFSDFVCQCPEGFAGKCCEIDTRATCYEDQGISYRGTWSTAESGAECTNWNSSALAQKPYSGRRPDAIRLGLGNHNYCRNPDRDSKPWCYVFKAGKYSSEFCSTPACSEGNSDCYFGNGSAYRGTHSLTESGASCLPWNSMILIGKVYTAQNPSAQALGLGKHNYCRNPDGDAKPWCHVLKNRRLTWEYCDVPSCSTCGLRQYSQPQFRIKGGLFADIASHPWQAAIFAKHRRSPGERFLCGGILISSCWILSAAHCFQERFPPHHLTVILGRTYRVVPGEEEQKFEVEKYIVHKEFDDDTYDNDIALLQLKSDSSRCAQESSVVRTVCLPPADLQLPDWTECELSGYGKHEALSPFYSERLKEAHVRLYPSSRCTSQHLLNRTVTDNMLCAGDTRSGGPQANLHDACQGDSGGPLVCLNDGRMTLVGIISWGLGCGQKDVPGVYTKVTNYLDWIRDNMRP

Plasminogen = Plasminogen (Homo sapiens, UniProt P00747); test: Inhibition of human plasmin after 30 mins; in short: as §3
Sequence of Plasminogen (P00747 97-580 limits assumed): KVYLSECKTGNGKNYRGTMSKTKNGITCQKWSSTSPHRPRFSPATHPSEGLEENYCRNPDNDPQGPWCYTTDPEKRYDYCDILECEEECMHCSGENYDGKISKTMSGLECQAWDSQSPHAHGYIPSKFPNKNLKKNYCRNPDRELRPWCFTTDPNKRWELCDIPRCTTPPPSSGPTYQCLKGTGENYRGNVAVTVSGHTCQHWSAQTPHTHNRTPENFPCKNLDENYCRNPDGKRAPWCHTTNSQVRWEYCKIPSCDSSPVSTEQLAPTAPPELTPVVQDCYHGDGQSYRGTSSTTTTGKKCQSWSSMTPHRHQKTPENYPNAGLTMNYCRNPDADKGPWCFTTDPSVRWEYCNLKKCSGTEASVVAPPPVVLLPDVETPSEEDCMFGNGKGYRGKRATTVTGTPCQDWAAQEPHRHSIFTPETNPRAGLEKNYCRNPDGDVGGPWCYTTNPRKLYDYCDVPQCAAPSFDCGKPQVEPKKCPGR
Sequence of Plasminogen (P00747 581-810 limits assumed): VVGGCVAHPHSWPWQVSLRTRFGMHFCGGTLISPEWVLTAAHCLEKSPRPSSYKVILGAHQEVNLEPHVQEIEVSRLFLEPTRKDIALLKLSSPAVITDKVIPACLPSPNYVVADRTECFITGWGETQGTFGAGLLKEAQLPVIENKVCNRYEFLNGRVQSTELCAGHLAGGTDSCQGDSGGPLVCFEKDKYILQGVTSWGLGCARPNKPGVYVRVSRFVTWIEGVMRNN

[13] = Mean residence time in cynomolgus monkey at 3 mg/kg, po; format: ADME, organism-based, Macaca fascicularis; parameters: dose 3 mg/kg, route oral; conditions: in vivo; in short: as §2
[14] = AUC in cynomolgus monkey at 0.3 mg/kg, iv; format: ADME, organism-based, Macaca fascicularis; parameters: dose 0.3 mg/kg, route intravenous; conditions: plasma; in short: as §2
Prothrombin = Prothrombin (Homo sapiens, UniProt P00734); test: Inhibition of human thrombin after 30 mins; in short: as §3
Mus musculus [15] = test: Ex vivo anticoagulant potency in ICR mouse blood assessed as 1.1 times prolongation of prothrombin time at 30 mg/kg, po after 1 hr relative to control; format: functional, organism-based; parameters: dose 30 mg/kg; in short: as §1
Mus musculus [16] = test: Ex vivo anticoagulant potency in ICR mouse blood assessed as 1.4 times prolongation of prothrombin time at 100 mg/kg, po after 1 hr relative to control; format: functional, organism-based; parameters: dose 100 mg/kg; in short: as §1

Sequence of Coagulation factor X (P00742 41-179 limits assumed): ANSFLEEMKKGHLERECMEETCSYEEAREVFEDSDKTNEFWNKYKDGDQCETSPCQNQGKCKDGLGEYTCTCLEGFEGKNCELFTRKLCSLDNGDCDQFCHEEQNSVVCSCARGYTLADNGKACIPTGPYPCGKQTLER
Sequence of Coagulation factor X (P00742 235-488 limits assumed): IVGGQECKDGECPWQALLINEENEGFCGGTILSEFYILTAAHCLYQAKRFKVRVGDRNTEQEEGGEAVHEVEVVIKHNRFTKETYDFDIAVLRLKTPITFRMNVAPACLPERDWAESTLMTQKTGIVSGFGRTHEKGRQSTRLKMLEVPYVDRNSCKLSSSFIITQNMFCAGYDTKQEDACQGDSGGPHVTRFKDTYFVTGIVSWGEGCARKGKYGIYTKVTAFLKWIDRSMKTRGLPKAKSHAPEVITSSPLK

Compound	IC50 (Coagulation factor X)	inhibition at 10 µM (CYP3A4)	2PT (Plasma [1])	Ratio (Mus musculus [2])	2PT (Plasma [3])	further results
CC(C)(O)c1cn2c(N3CCN(C(=O)CCS(=O)(=O)c4ccc5cc(Cl)ccc5c4)CC3)cccc2n1	18 nM		2.1 µM			
CC(=N)N1CC[C@H](Oc2ccc([C@H](Cc3ccc4ccc(C(=N)N)cc4c3)C(=O)O)cc2)C1 [DX-9065A]			0.81 µM			Activity (Mus musculus [15]): Active; Activity (Mus musculus [16]): Active
CN(C(=O)CCS(=O)(=O)c1ccc2cc(Cl)ccc2c1)C1CCN(c2cccc3nccn23)CC1	840 nM					
O=C(CCS(=O)(=O)c1ccc2cc(Cl)ccc2c1)N1CCN(c2ccc3nccn3c2)CC1	87 nM		2.9 µM			
Nc1cnc2cccc(N3CCN(C(=O)CCS(=O)(=O)c4ccc5cc(Cl)ccc5c4)CC3)n12	35 nM	52%	0.73 µM	2.4	1.5 µM	
CC(O)c1cn2c(N3CCN(C(=O)CCS(=O)(=O)c4ccc5cc(Cl)ccc5c4)CC3)cccc2n1 (stereo not given)	20 nM	23%	1.2 µM	2.5	1.8 µM	
O=C(CCS(=O)(=O)c1ccc2cc(Cl)ccc2c1)N1CCN(c2cccc3nccn23)CC1	21 nM	45%	1.4 µM	2.5	1.7 µM	
CC(=O)Nc1cnc2cccc(N3CCN(C(=O)CCS(=O)(=O)c4ccc5cc(Cl)ccc5c4)CC3)n12	24 nM		1.8 µM			
O=C(CCS(=O)(=O)c1ccc2cc(Cl)ccc2c1)N1CCN(c2cccc3ncc([N+](=O)[O-])n23)CC1	24 nM		3.6 µM			
O=C(CCS(=O)(=O)c1ccc2cc(Cl)ccc2c1)N1CCN(c2ccn3ccnc3c2)CC1	78 nM		2.2 µM			
O=C(CCS(=O)(=O)c1ccc2cc(Cl)ccc2c1)N1CCN(c2cccc3ncc(CO)n23)CC1	29 nM		1.7 µM			

More lines, main results first:

IC50 (Coagulation factor X)	inhibition at 10 µM (CYP3A4)	Compound	2PT (Plasma [1])	Ratio (Mus musculus [2])	2PT (Plasma [3])	further results
18 nM	33%	CC(O)Cc1cn2c(N3CCN(C(=O)CCS(=O)(=O)c4ccc5cc(Cl)ccc5c4)CC3)cccc2n1 (stereo not given)	1.1 µM	3.2	1.5 µM	
9 nM	15%	O=C(CCS(=O)(=O)c1ccc2cc(Cl)ccc2c1)N1CCN(c2cccc3nc(CO)cn23)CC1	1.4 µM	1.3	1.4 µM	Vd [4]: 0.81 L/kg; bioavailability [5]: 30.5%; Ki (Trypsin): > 60000 nM; Ki (Coagulation factor X): 8 nM; concentration at 5 min [6]: 540 ng/mL; AUC [7]: 2260 ng·h/mL; Ki (Plasma kallikrein): 14000 nM; Cmax [8]: 500 ng/mL; clearance [9]: 7.33 mL/min/kg; MRT [10]: 1.97 h; Tmax [11]: 1.33 h; Ki [12]: > 60000 nM; Ki (Plasminogen): > 60000 nM; MRT [13]: 3.6 h; AUC [14]: 730 ng·h/mL; Ki (Prothrombin): 960 nM
22 nM	26%	CC(C)(O)Cc1cn2c(N3CCN(C(=O)CCS(=O)(=O)c4ccc5cc(Cl)ccc5c4)CC3)cccc2n1	0.86 µM	2.4	1.7 µM	
93 nM		CCOC(=O)Cc1cn2c(N3CCN(C(=O)CCS(=O)(=O)c4ccc5cc(Cl)ccc5c4)CC3)cccc2n1	5.1 µM			
45 nM		NC(=O)Cc1cn2c(N3CCN(C(=O)CCS(=O)(=O)c4ccc5cc(Cl)ccc5c4)CC3)cccc2n1	2.1 µM			
12 nM	58%	Cc1cn2c(N3CCN(C(=O)CCS(=O)(=O)c4ccc5cc(Cl)ccc5c4)CC3)cccc2n1	0.96 µM	2.9	1.3 µM	
57 nM		CN(C)C(=O)Cc1cn2c(N3CCN(C(=O)CCS(=O)(=O)c4ccc5cc(Cl)ccc5c4)CC3)cccc2n1	2.5 µM			
41 nM		CNC(=O)Cc1cn2c(N3CCN(C(=O)CCS(=O)(=O)c4ccc5cc(Cl)ccc5c4)CC3)cccc2n1	2 µM			
